From ChEMBL document CHEMBL1126191, “New antiinflammatory agents. 2. 5-Phenyl-3H-imidazo[4,5-c][1,8]naphthyridin-4(5H)-ones: a new class of nonsteroidal antiinflammatory agents with potent activity like glucocorticoids” (J Med Chem, 1992)

Columns and labels:
Rattus norvegicus [1] = experiment: Antiinflammatory effect (oral administration) on rat paw edema model (reversed passive Arthus reaction-induced paw edema) at 10 mg/kg; type: functional
Method in brief: (§1)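 Reversed passive Arthus: male Wistar rats (~150 g, n=5) were dosed orally with compound in 5% arabic gum. Paw volume was measured by plethysmograph before dosing and 2 h after antigen. % inhibition was calculated vs controls, and ED50 came from log-dose linear regression.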

Rattus norvegicus [2] = experiment: Antiinflammatory effect in rat paw edema model following 50 mg/kg p.o. administration.; type: functional; conditions: route oral
Rattus norvegicus [3] = experiment: Antiinflammatory effect (oral administration), on zymosan-induced rat paw edema at 25 mg/kg; type: functional
Method in brief: (§2)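 Oral dosing in 5% arabic gum suspension to male Wistar rats (~150 g, n=5) 1 h before subplantar injection of 1% zymosan in saline into the hind paw. Paw volume was read by plethysmograph before dosing and 4 h after zymosan.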

Mus musculus = experiment: Acute lethal toxicity (peroral administration), determined by observing the mortality for 7 days after the administration in mouse; type: organism-based; conditions: in vivo, po, 168 h
Method in brief: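 Male dd mice of 20-25 g, three per group, given compound by mouth once. Mortality followed for 7 days, and the minimum lethal dose (MLD) was recorded in mg/kg po.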

Rattus norvegicus [4] = experiment: Antiinflammatory effect (oral administration), on rat reversed passive Arthus reaction-induced paw edema at 5 mg/kg; type: functional; method in brief: as §1
Rattus norvegicus [5] = experiment: Antiinflammatory effect (oral administration) on rat paw edema model (reversed passive Arthus reaction-induced paw edema) at 5 mg/kg; type: functional; method in brief: as §1
Rattus norvegicus [6] = experiment: Antiinflammatory effect (oral administration) on rat paw edema model (carrageenan-induced paw edema) at 50 mg/kg; type: functional
Rattus norvegicus [7] = experiment: Antiinflammatory effect (oral administration) on rat paw edema model (zymosan-induced paw edema) at 50 mg/kg; type: functional; method in brief: as §2
Rattus norvegicus [8] = experiment: Oral dose required for antiinflammatory effect on zymosan induced rat paw edema.; type: functional; method in brief: as §2
Rattus norvegicus [9] = experiment: Dose of the compound (oral administration) showing antiinflammatory effect on rat paw edema model (carrageenan-induced paw edema, CPE); type: functional
Rattus norvegicus [10] = experiment: Dose of the compound (oral administration) showing antiinflammatory effect on rat paw edema model (reversed passive Arthus reaction-induced paw edema, RPAR); type: functional; method in brief: as §1
Rattus norvegicus [11] = experiment: Antiinflammatory effect of the compound(oral administration) on rat paw edema model(carrageenan-induced paw edema) at 50 mg/kg; type: functional
Rattus norvegicus [12] = experiment: Antiinflammatory effect of the compound (oral administration) on rat paw edema model (reversed passive Arthus reaction-induced paw edema, RPAR); type: functional; method in brief: as §1
Rattus norvegicus [13] = experiment: Antiinflammatory effect of the compound(oral administration) on rat paw edema model(zymosan-induced paw edema) at 50 mg/kg; type: functional; method in brief: as §2
Rattus norvegicus [14] = experiment: Antiinflammatory effect (oral administration) on rat paw edema model (reversed passive Arthus reaction-induced paw edema) at 100 mg/kg; type: functional; method in brief: as §1

Structure (SMILES) | inhibition in vivo at 50 mg/kg (Rattus norvegicus [2]) | inhibition in vivo at 25 mg/kg (Rattus norvegicus [3]) | MLD (Mus musculus) | inhibition in vivo at 5 mg/kg (Rattus norvegicus [4]) | ED40 (Rattus norvegicus [8]) | ED40 (Rattus norvegicus [9]) | ED50 (Rattus norvegicus [10]) | inhibition in vivo at 50 mg/kg (Rattus norvegicus [11]) | also measured
O=c1c2c(ncn2CCc2ccccc2)c2cccnc2n1-c1ccccc1 | 2.2% | 25.7% | > 300 mg/kg |  |  |  |  |  | inhibition in vivo at 10 mg/kg (Rattus norvegicus [1]): 5.6%
O=c1c2c(ncn2Cc2ccccc2Cl)c2cccnc2n1-c1ccccc1 | 14.9% | 27.3% |  | 20.8% |  |  |  |  | 
CCN(CC)CCCn1cnc2c3cccnc3n(-c3ccccc3)c(=O)c21 | 7.2% | 17.4% |  | 11.1% |  |  |  |  | 
O=c1c2c(nc(-c3ccccc3)n2Cc2ccccc2)c2cccnc2n1-c1ccccc1 |  |  |  |  |  |  |  |  | inhibition in vivo at 5 mg/kg (Rattus norvegicus [5]): 1.2%; inhibition in vivo at 50 mg/kg (Rattus norvegicus [6]): 0%; inhibition in vivo at 50 mg/kg (Rattus norvegicus [7]): -4%
O=c1c2c(ncn2Cc2ccccc2)c2cccnc2n1-c1ccccc1 |  | 68.3% | > 300 mg/kg | 79.7% | 0.37 mg/kg | 5.3 mg/kg | 0.47 mg/kg | 63% | 
O=c1c2c(ncn2CCCN2CCOCC2)c2cccnc2n1-c1ccccc1 |  | 22.4% |  | -3.5% |  |  |  | 9.7% | 
CCn1cnc2c3cccnc3n(-c3ccccc3)c(=O)c21 |  | 77.5% | 100 mg/kg |  | 1.6 mg/kg | 13.9 mg/kg | 1.9 mg/kg | 58.2% | inhibition in vivo at 10 mg/kg (Rattus norvegicus [1]): 86.9%
Cn1cnc2c3cccnc3n(-c3ccccc3)c(=O)c21 |  |  | 100 mg/kg | 45% |  |  |  | 40% | 
O=c1c2c(ncn2Cc2ccc(Cl)cc2)c2cccnc2n1-c1ccccc1 | 21.3% | 42.8% | > 300 mg/kg | 15.1% | 20.3 mg/kg |  |  |  | 
CC(C)n1cnc2c3cccnc3n(-c3ccccc3)c(=O)c21 | 43.1% | 62.4% | 200 mg/kg | 13.3% | 12.7 mg/kg |  |  |  | 
O=c1c2ncn(Cc3ccccc3)c2c2cccnc2n1-c1ccccc1 |  | 4.7% | > 300 mg/kg | 1.5% |  |  |  |  | 
CC(c1ccccc1)n1cnc2c3cccnc3n(-c3ccccc3)c(=O)c21 (centres undefined) | 3.5% | 1.6% | > 300 mg/kg | 14.9% |  |  |  |  | 
CC(C)Cn1cnc2c3cccnc3n(-c3ccccc3)c(=O)c21 |  | 69.7% | 300 mg/kg | 61.8% | 0.19 mg/kg | 9.1 mg/kg | 0.97 mg/kg | 57.4% | 
O=c1c2c(ncn2CCCO)c2cccnc2n1-c1ccccc1 |  | 58.1% | > 300 mg/kg | 41.3% | 4.8 mg/kg | 33.5 mg/kg | 3.7 mg/kg | 42.6% | 
CC(=O)OCCn1cnc2c3cccnc3n(-c3ccccc3)c(=O)c21 |  | 41.6% | > 300 mg/kg |  | 19.4 mg/kg | 40.3 mg/kg |  | 42.2% | inhibition in vivo at 10 mg/kg (Rattus norvegicus [1]): 11.8%
O=C(O)Cn1cnc2c3cccnc3n(-c3ccccc3)c(=O)c21 | 10.8% | 5.1% |  | 3.3% |  |  |  |  | 
CCCCCCn1cnc2c3cccnc3n(-c3ccccc3)c(=O)c21 |  | 33.5% | > 300 mg/kg | 51.1% |  |  | 4.9 mg/kg | 35.2% | 
CC(C)n1cnc2c(=O)n(-c3ccccc3)c3ncccc3c21 |  |  | > 300 mg/kg | 32% |  |  |  |  | 
C=CCn1cnc2c3cccnc3n(-c3ccccc3)c(=O)c21 |  | 67.3% | > 300 mg/kg | 22.7% | 2.7 mg/kg | 21.9 mg/kg |  | 67.8% | 
Oc1c2ncnc-2c2cccnc2n1-c1ccccc1 |  |  | > 300 mg/kg | 15.4% |  |  |  |  | 
Cc1ccc(C)c(Cn2cnc3c4cccnc4n(-c4ccccc4)c(=O)c32)c1 | 1.2% | 10.1% |  | -3.5% |  |  |  |  | 

Structure (SMILES) | inhibition in vivo at 50 mg/kg (Rattus norvegicus [2]) | inhibition in vivo at 25 mg/kg (Rattus norvegicus [3]) | MLD (Mus musculus) | inhibition in vivo at 5 mg/kg (Rattus norvegicus [4]) | ED40 (Rattus norvegicus [8]) | ED40 (Rattus norvegicus [9]) | ED50 (Rattus norvegicus [10]) | inhibition in vivo at 50 mg/kg (Rattus norvegicus [11]) | also measured
CCCn1cnc2c3cccnc3n(-c3ccccc3)c(=O)c21 |  | 61.2% | 200 mg/kg |  | 1.3 mg/kg | 15.9 mg/kg | 2 mg/kg | 57.3% | Inhibition (Rattus norvegicus [12]): 74.4%
Cc1cccc(Cn2cnc3c4cccnc4n(-c4ccccc4)c(=O)c32)c1 |  | 33.3% |  |  |  |  |  | 18.4% | inhibition in vivo at 10 mg/kg (Rattus norvegicus [1]): 33.5%
CCOCCn1cnc2c3cccnc3n(-c3ccccc3)c(=O)c21 |  | 57.4% | > 300 mg/kg | 50.3% | 6 mg/kg | 15.5 mg/kg | 3.2 mg/kg | 56.7% | 
O=c1c2c(ncn2C/C=C/c2ccccc2)c2cccnc2n1-c1ccccc1 | 26.3% | 34.2% | > 300 mg/kg | 17.5% |  |  |  |  | 
COc1ccc(Cn2cnc3c4cccnc4n(-c4ccccc4)c(=O)c32)cc1 | 37.8% | 66.9% | > 300 mg/kg | 59.2% | 0.93 mg/kg |  | 2.3 mg/kg |  | 
CC(=O)Cn1cnc2c3cccnc3n(-c3ccccc3)c(=O)c21 |  | 53.7% | > 200 mg/kg | 57.7% | 3.9 mg/kg | 40 mg/kg | 4.5 mg/kg | 41.3% | 
CCn1cnc2c(=O)n(-c3ccccc3)c3ncccc3c21 |  | 13.5% | > 300 mg/kg | 3.5% |  |  |  |  | 
CCOC(=O)Cn1cnc2c3cccnc3n(-c3ccccc3)c(=O)c21 |  | 5% |  | 9.9% |  |  |  | 23.1% | 
CC(O)Cn1cnc2c3cccnc3n(-c3ccccc3)c(=O)c21 (centres undefined) |  | 74.7% | 300 mg/kg | 61.8% | 4.5 mg/kg | 7.8 mg/kg | 1.9 mg/kg | 48% | 
O=c1c2c(ncn2Cc2cccc(Br)c2)c2cccnc2n1-c1ccccc1 | 26.9% |  |  |  |  |  |  |  | inhibition in vivo at 10 mg/kg (Rattus norvegicus [1]): 17.2%
O=c1c2c(ncn2Cc2cccc([N+](=O)[O-])c2)c2cccnc2n1-c1ccccc1 | 33.1% | 35.7% |  | 43.9% |  |  |  |  | 
O=c1c2c(ncn2Cc2ccc([N+](=O)[O-])cc2)c2cccnc2n1-c1ccccc1 | 35.9% | 45.6% | > 300 mg/kg | 22.2% | 3.5 mg/kg |  |  |  | 
O=c1c2c(ncn2CC2CCCCC2)c2cccnc2n1-c1ccccc1 | 34.7% | 49.8% | > 300 mg/kg |  | 11.8 mg/kg |  | 5.7 mg/kg |  | inhibition in vivo at 10 mg/kg (Rattus norvegicus [1]): 62.9%
COC(=O)c1ccc(Cn2cnc3c4cccnc4n(-c4ccccc4)c(=O)c32)cc1 |  |  |  | 9.2% |  |  |  | 8.7% | inhibition in vivo at 50 mg/kg (Rattus norvegicus [13]): 9.9%
CCCCn1cnc2c3cccnc3n(-c3ccccc3)c(=O)c21 |  | 55.5% | 300 mg/kg | 49.9% | 2.1 mg/kg | 15.4 mg/kg | 4.8 mg/kg | 45.8% | 
Cc1nc2c3cccnc3n(-c3ccccc3)c(=O)c2n1Cc1ccccc1 |  | 19.2% |  | 6.5% |  |  |  | 4.7% | 
Cc1ccc(Cn2cnc3c4cccnc4n(-c4ccccc4)c(=O)c32)cc1 | 39.2% | 56.2% | > 300 mg/kg | 67.4% | 3.5 mg/kg |  | 1.9 mg/kg |  | 
COc1cccc(Cn2cnc3c4cccnc4n(-c4ccccc4)c(=O)c32)c1 | 13% | 43.5% |  |  |  |  |  |  | inhibition in vivo at 10 mg/kg (Rattus norvegicus [1]): 24%
C[C@]12C=CC(=O)C=C1CC[C@@H]1[C@@H]2[C@@H](O)C[C@@]2(C)[C@H]1CC[C@]2(O)C(=O)CO [PREDNISOLONE] |  |  | > 300 mg/kg |  | 1.2 mg/kg | 4.7 mg/kg | 74.2 mg/kg |  | 
NC(=O)N1C(=O)/C(=C(\O)c2cccs2)c2cc(Cl)ccc21 [TENIDAP] |  |  | > 300 mg/kg |  | 41.2 mg/kg | 14.8 mg/kg |  |  | inhibition in vivo at 100 mg/kg (Rattus norvegicus [14]): 4.8%
